Screening results as filed in PubChem BioAssay.
RGS4 inh: human RGS4 inhibition; 0.45% of 310,000 active; HEK293 M3R/RGS4 inducible, Fluo-4 calcium flux; active compounds read high; triggered by carbachol at its EC20; P49798; AID 463165; B-score at 10 µM;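 active means B-score, a plate-corrected calcium signal, over three deviations above library mean, with baseline fluorescence within five deviations of library mean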;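 further: RGS4 expression induced by doxycycline in cells with stable M3 receptor; B-score is computed from the integrated fluorescence ratio over baseline after carbachol; higher B-score means a larger calcium signal and so more RGS4 inhibition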
Target sequence (P49798 whole entry, looked up): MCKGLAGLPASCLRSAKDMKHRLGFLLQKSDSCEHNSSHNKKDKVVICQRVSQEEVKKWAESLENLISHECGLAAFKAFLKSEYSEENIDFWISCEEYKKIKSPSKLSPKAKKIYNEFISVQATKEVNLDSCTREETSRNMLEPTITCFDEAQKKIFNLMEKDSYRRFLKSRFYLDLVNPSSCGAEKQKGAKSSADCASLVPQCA
PHOSPHO1 block: blocks human PHOSPHO1 phosphatase activity. Q8TCT1. recombinant PHOSPHO1, absorbance phosphatase assay. inhibition, % at 13.3 µM. 1.1% of 290,000 active; in the data active means inhibition above about 60%
Target sequence (Q8TCT1 whole entry, looked up): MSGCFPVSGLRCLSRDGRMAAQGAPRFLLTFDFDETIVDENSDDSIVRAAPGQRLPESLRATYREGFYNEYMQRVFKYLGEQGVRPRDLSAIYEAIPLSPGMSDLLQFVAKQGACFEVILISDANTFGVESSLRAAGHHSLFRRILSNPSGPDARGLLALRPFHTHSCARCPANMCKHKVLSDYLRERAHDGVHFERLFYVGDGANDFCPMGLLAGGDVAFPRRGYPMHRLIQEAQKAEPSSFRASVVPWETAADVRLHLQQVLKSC
MrgX1 PAM: human MrgX1 positive allosteric modulation, primary screen; B-score at 10 µM; 0.63% of 310,000 active; Q96LB2; MrgX1-HEK293, Fluo-4 calcium flux, FDSS; active compounds read high; AID 588675;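 active means plate-corrected calcium response at least 3 library SD above typical, normal starting fluorescence, not activating the receptor alone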;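 further: compound read alongside a low EC10 to EC30 dose of BAM8-22 agonist; peak minus trough fluorescence over baseline measured at the second addition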
Target sequence (Q96LB2 whole entry, looked up): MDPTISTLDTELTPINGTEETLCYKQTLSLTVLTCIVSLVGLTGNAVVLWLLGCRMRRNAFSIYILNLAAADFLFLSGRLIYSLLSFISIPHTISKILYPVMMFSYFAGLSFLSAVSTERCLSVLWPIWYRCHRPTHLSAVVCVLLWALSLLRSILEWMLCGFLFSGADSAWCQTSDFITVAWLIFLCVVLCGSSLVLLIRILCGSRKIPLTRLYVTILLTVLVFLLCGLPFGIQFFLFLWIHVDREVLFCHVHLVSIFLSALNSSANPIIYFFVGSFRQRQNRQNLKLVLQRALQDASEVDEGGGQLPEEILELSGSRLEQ
MrgX1 agonist: agonists of human MrgX1 receptor; Q96LB2; B-score at 10 µM; AID 588627; 0.44% of 310,000 active; MrgX1-HEK293 cells, Fluo-4 calcium fluorescence, agonist mode; active compounds read high;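 active means calcium response B-score plate-corrected fluorescence ratio at least 3 library SD, with starting fluorescence B-score inside 5 SD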
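Test system: HEK293 cells stably expressing human MrgX1 receptor; Input: fifteen thousand cells per well; Dosing: compound delivered in addition one of three; Schedule: overnight seeding, then 1 h dark dye loading; Technique: Fluo-4 NW calcium fluorescence; Measure: B-scored fluorescence response ratio; Controls: positive and negative controls per plate.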
MrgX1 antagonist: antagonists of human MrgX1 receptor; Q96LB2; MRGX1-HEK293 calcium flux, Fluo-4, BAM8-22 antagonism; active compounds read low; B-score at 10 µM; 1.3% of 310,000 active; AID 588676;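 active means calcium-response B-score plate-corrected more than 3 library SD below zero, starting fluorescence within 5 deviations, no agonist response on first addition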;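 further: peak minus trough fluorescence over baseline after final BAM8-22 challenge near maximal dose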
RGS4 pot: RGS4 potentiation or activation | HEK293 M3R/inducible RGS4, carbachol calcium flux Fluo4; active compounds read low | B-score at 10 µM | 0.92% of 310,000 active | AID 463111;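 active means B-score of the integrated calcium signal more than 4 SD below the library mean, with starting fluorescence not abnormally high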;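 further: negative B-score means reduced calcium response which marks RGS4 activation or potentiation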
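Assay system: HEK293 FlpIn-TREx cells, stable M3R, doxycycline-inducible RGS4 / Probe or stimulus: carbachol, ECmax concentration / Times: overnight RGS4 induction, 30 min dye load 37 °C, 20 min compound RT / Signal: kinetic calcium fluorescence imaging with Fluo4-AM dye, 2 µM / Measure: Agonist-evoked peak-minus-minimum fluorescence over baseline, integrated ratio, B score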
MrgX1 antag conf: confirmation of human MrgX1 receptor antagonists | 19% of 2,300 active | remaining BAM8-22 calcium response % of control (active compounds read low), % at 10 µM | shares compounds with MrgX1 antagonist | MrgX1-HEK293, BAM8-22 calcium flux, Fluo-4; active compounds read low;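 active means remaining agonist calcium response no higher than 100% minus 3 SD of agonist-only control wells, with starting fluorescence near control levels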;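 further: agonist BAM8-22 given at a near maximal EC90 to ECmax level; peak minus minimum fluorescence divided by baseline after agonist addition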
HEK293 Ca flux: MrgX1 antagonist counter-screen hit in parental HEK293 cells | shares compounds with MrgX1 antagonist | Fluo-4 calcium fluorescence, FDSS | 2% of 4,000 active | fluorescence ratio F(max-min)/F0 at 10 µM;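 active means duplicate-averaged calcium fluorescence ratio at least three times the standard deviation of buffer wells, a nonspecific response in parental cells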
HEK293 Ca counter: activity in parental HEK293 cells without MrgX1. shares compounds with MrgX1 antagonist. parental HEK293 calcium flux, Fluo-4 fluorescence ratio; active compounds read high. fluorescence ratio F(max-min)/F0 at 10 µM. 0.4% of 4,000 active;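 active means calcium fluorescence ratio, averaged over duplicates, at least 3 SD of the buffer-well ratio, meaning a nonspecific response in receptor-free cells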;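 further: untransfected parental HEK293 lacking MrgX1 used as counterscreen for MrgX1 allosteric activators; fluorescence change taken during the second addition on a kinetic imager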
HEK293 Ca cntr2: activity in parental HEK293 cells lacking MrgX1 receptor; shares compounds with MrgX1 antagonist; Fluo-4 calcium fluorescence (FDSS); active compounds read high; fluorescence ratio F(max-min)/F0 at 10 µM; 8.7% of 4,000 active;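 active means calcium fluorescence ratio at least three times the spread of buffer wells, meaning a non-specific response in parental cells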
Of the large screens only hits and unclear results are named; the others gave an inactive call (follow-up assays come after a bar, where shown). Most compounds without a hit are left out; they make up all but 4.5% or so of the library.

COC(OC)c1ccnc(-c2ccc(OC(=O)c3ccccc3)cc2)n1	MrgX1 antagonist -9.2 | MrgX1 antag conf inactive | HEK293 Ca flux inactive | HEK293 Ca counter inactive | HEK293 Ca cntr2 inactive
Cc1ccc(Cl)cc1N1CCN(C(=O)CN(C2CCCCC2)S(C)(=O)=O)CC1	MrgX1 antagonist -12.2 | MrgX1 antag conf inactive | HEK293 Ca flux inactive | HEK293 Ca counter inactive | HEK293 Ca cntr2 inactive
O=C1c2cccc3c(N4CCCCC4)ccc(c23)C(=O)N1CCO	none
Cc1cc2ccccc2c(=O)n1CC(=O)NCCC1=CCCCC1	none
Cc1ccc(C)c(-c2nnc(NC(=O)CCS(=O)(=O)c3ccc(F)cc3)o2)c1	MrgX1 antagonist -4.71 (no result: PHOSPHO1 block) | MrgX1 antag conf inactive | HEK293 Ca flux inactive | HEK293 Ca counter inactive | HEK293 Ca cntr2 inactive
Oc1ccccc1CNc1cccc2cccnc12	none
O=C1CC(C(=O)Nc2nccs2)C(c2ccccc2)O1 (stereo not drawn)	MrgX1 antagonist -6.3 | MrgX1 antag conf inactive | HEK293 Ca flux inactive | HEK293 Ca counter inactive | HEK293 Ca cntr2 inactive
COc1ccc(N2CC(C(=O)Nc3ccccc3N3CCCC3)CC2=O)c(OC)c1 (stereo not drawn)	MrgX1 antagonist -5.8 (no result: PHOSPHO1 block) | MrgX1 antag conf inactive | HEK293 Ca flux inactive | HEK293 Ca counter inactive | HEK293 Ca cntr2 inactive
CC(=O)c1sc2nsc(SCCN3CCCCC3)c2c1N	PHOSPHO1 block 69.9, MrgX1 antagonist -5.16 | MrgX1 antag conf inactive | HEK293 Ca flux inactive | HEK293 Ca counter inactive | HEK293 Ca cntr2 51.7
N#CCCN1CCN(C(=S)c2ccc(-c3cccc(Cl)c3)o2)CC1	none
CC(=O)c1ccc(NC(=S)N2CCN(S(=O)(=O)c3ccc(F)cc3)CC2)cc1	none
CCN(CCN(C)C)C(=O)c1ccc2c(c1NCCO)C(=O)c1ccccc1C2=O	none
O=C(Nc1ccc(N2C(=O)C3C4C=CC(C4)C3C2=O)cc1)Nc1nncs1 (stereo not drawn)	MrgX1 antagonist -4.6 | MrgX1 antag conf inactive | HEK293 Ca flux inactive | HEK293 Ca counter inactive | HEK293 Ca cntr2 inactive
CCOC(=O)c1sc(=NC(=O)CCS(=O)(=O)c2ccccc2)n(C)c1C	MrgX1 antagonist -5.7 | MrgX1 antag conf inactive | HEK293 Ca flux inactive | HEK293 Ca counter inactive | HEK293 Ca cntr2 inactive
COc1cccc(C2=CC(c3ccc(C)cc3)n3ncnc3N2)c1 (stereo not drawn)	none
CCOC(=O)C1CCN(c2ncnc3c2cnn3-c2ccccc2)CC1	MrgX1 antagonist -5 | MrgX1 antag conf inactive | HEK293 Ca flux inactive | HEK293 Ca counter inactive | HEK293 Ca cntr2 inactive
COC(=O)c1cc2c(ccn2-c2ccc(F)cc2)n1Cc1ccc(OC)cc1	none
CCCSc1cc(NCCOC(C)=O)c([N+](=O)[O-])c2nonc12	none
CC(C)c1ccc(NC2CCCN(C(=O)c3cnsn3)C2)cc1 (stereo not drawn)	MrgX1 antagonist -6.78 | MrgX1 antag conf inactive | HEK293 Ca flux inactive | HEK293 Ca counter inactive | HEK293 Ca cntr2 inactive
Cc1nn(CCc2nn[nH]n2)c2nc(-c3ccc(C4CCCCC4)cc3)cc(C(F)(F)F)c12	MrgX1 antagonist -21.3, RGS4 pot -8.53 | MrgX1 antag conf 2.0% | HEK293 Ca flux inactive | HEK293 Ca counter inactive | HEK293 Ca cntr2 83.6
COC(=O)c1ccccc1NC(=O)N[C@@H](C)C(=O)OC	none
CN(Cc1cccnc1)C(=O)Cc1ccc(NS(=O)(=O)c2cccc(C(F)(F)F)c2)cc1	none
c1ccc(CNc2nc3ccccc3n2CCN2CCOCC2)nc1	MrgX1 antagonist -4.66 | MrgX1 antag conf inactive | HEK293 Ca flux inactive | HEK293 Ca counter inactive | HEK293 Ca cntr2 inactive
CC(C)c1cccc(C(C)C)c1OCCCCCN1CCOCC1	none (no result: PHOSPHO1 block)
O=C(Cc1cccs1)NCc1ccc2c(c1)OCO2	MrgX1 antagonist -8 | MrgX1 antag conf inactive | HEK293 Ca flux inactive | HEK293 Ca counter inactive | HEK293 Ca cntr2 inactive
CCN(CC)P(=O)(Nc1ccccc1Br)c1ccc(N(C)C)cc1NC(=O)c1ccco1 (stereo not drawn)	none
CCN1CCCC1CNC1=NCCCCC1 (stereo not drawn)	MrgX1 antagonist -5.2 | MrgX1 antag conf 83% | HEK293 Ca flux inactive | HEK293 Ca counter inactive | HEK293 Ca cntr2 inactive
COc1ccc(CCNC(=O)C2CCCN2S(=O)(=O)c2ccc(F)cc2)cc1OC (stereo not drawn)	MrgX1 antagonist -9 | MrgX1 antag conf inactive | HEK293 Ca flux inactive | HEK293 Ca counter inactive | HEK293 Ca cntr2 inactive
Cc1ccc2[nH]c(=O)c(CN(CCN3CCOCC3)C(=O)Nc3ccc(F)cc3)cc2c1	MrgX1 antagonist -5.15 | MrgX1 antag conf inactive | HEK293 Ca flux inactive | HEK293 Ca counter inactive | HEK293 Ca cntr2 inactive
COCCCNC(=O)CC1C(=O)N(Cc2ccccc2)C(C)c2nc3ccccc3n21 (stereo not drawn)	none
CCOc1cc(C#N)ccc1OCC(=O)N1CCc2ccccc2C1	none (no result: PHOSPHO1 block)
CCOC(=O)c1ccccc1NC(=O)N[C@@H](C)C(=O)OC	MrgX1 antagonist -4.6 | MrgX1 antag conf inactive | HEK293 Ca flux inactive | HEK293 Ca counter inactive | HEK293 Ca cntr2 inactive
COc1ccc(C(C(=O)NCc2ccc(F)cc2)N(C(=O)c2csnn2)C2CC2)cc1 (stereo not drawn)	none
O=c1c(Cl)c(NCc2ccccc2)cnn1C12CC3CC(CC(C3)C1)C2	none
CCc1c(C(=O)N2CCCN(C)CC2)csc1C	none (no result: PHOSPHO1 block)
Cc1cc(SCC(=O)Nc2cccc(S(N)(=O)=O)c2)c(C)cc1Br	MrgX1 antagonist -9.8 | MrgX1 antag conf inactive | HEK293 Ca flux inactive | HEK293 Ca counter inactive | HEK293 Ca cntr2 inactive
O=C(c1ccc(Cn2c(=S)[nH]c3ccccc3c2=O)cc1)N1CCN(c2ccccn2)CC1	MrgX1 antagonist -8.03 | MrgX1 antag conf 84.1% | HEK293 Ca flux inactive | HEK293 Ca counter inactive | HEK293 Ca cntr2 inactive
